The values that follow come from ChEMBL document CHEMBL1641407, “Imidazo[4,5-d]thiazolo[5,4-b]pyridine based inhibitors of IKK2: synthesis, SAR, PK/PD and activity in a preclinical model of rheumatoid arthritis” (Bioorg Med Chem Lett, 2011).

Bounds are passed on as bounds.

Data set [1] deals with T1, Inhibitor of nuclear factor kappa-B kinase subunit beta (Homo sapiens, UniProt O14920).
T1 sequence (O14920 whole entry): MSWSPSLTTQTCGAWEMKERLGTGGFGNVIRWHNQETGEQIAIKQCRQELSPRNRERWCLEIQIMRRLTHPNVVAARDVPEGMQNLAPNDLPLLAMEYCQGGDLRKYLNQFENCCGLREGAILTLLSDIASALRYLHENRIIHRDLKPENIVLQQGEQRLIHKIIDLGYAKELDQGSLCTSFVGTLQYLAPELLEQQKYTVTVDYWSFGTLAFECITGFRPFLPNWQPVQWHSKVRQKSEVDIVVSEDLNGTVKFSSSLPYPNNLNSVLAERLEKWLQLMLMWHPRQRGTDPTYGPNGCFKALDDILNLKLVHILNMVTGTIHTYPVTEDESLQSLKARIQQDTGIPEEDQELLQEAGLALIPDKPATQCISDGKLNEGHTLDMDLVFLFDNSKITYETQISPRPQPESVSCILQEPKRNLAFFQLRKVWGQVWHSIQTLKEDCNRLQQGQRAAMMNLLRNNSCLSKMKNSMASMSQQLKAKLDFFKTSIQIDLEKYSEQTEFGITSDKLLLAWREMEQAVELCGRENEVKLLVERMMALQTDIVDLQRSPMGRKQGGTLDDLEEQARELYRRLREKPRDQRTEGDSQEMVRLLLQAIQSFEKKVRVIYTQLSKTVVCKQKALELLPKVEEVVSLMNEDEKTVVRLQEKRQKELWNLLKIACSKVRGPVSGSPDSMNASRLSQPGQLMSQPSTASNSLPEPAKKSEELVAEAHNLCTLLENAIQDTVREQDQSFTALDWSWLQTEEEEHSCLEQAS
Briefly: Inhibition of IKK2. A digest of the protocol:
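IKK-2 added at room temperature to 50 µg/mL GST-IκBα with ATP in 25 mM Tris·HCl, pH 7.5, containing MgCl₂, phosphate salts, NaCl, KCl, 1 mM DTT, 5% glycerol and BSA. Stopped after 60 min with 33 mM EDTA. Phospho-IκBα read by fluorescence-polarization competition between an anti-phospho-IκBα antibody and a fluorescein-labelled phosphopeptide.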

In data set [2] the test system is PBMC. Briefly: Antiinflammatory activity in human PBMC assessed as inhibition of LPS-induced TNFalpha release treated for 5 mins before LPS challenge measured after 6 hrs by ELISA. The format is functional, cell-based. A digest of the protocol:
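PBMCs purified from heparinized healthy-volunteer blood by Ficoll-Hypaque gradient and suspended at 5 × 10⁶/mL in RPMI with 10% FBS. Cells preincubated with compound (0.2% DMSO) for 5 min at room temperature. LPS added from a 200 ng/mL stock, then 6 h at 37 °C. Medium TNF-α measured by ELISA. IC50 by linear regression.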
Background: ELISA stands for enzyme-linked immunosorbent assay.

Data set [3] relates to Canis familiaris. Briefly: Metabolic stability in dog assessed as metabolite (S)-N-(1-(3-(5-amino-8-methyl-8H-imidazo[4,5-d]thiazolo[5,4-b]pyridin-2-yl)phenyl)ethyl)acetamide total AUC at 2 mg/kg, iv. Further details: dose 2 mg/kg, route intravenous, time AUCmax. To be noted: in vivo. The class given is ADME, organism-based, Canis lupus familiaris.
The test system of data set [4] is Rattus norvegicus. The experiment in a line: Metabolic stability in rat assessed as metabolite (S)-N-(1-(3-(5-amino-8-methyl-8H-imidazo[4,5-d]thiazolo[5,4-b]pyridin-2-yl)phenyl)ethyl)acetamide total AUC at 2 mg/kg, iv and 10 mg/kg, po. As to conditions: in vivo. The class given is ADME, organism-based.
Data set [5] has as its system Blood. Briefly: Antiinflammatory activity in mouse whole blood assessed as inhibition of LPS-induced TNFalpha release treated for 5 mins before LPS challenge measured after 6 hrs by ELISA. The format is functional, tissue-based.
The target of data set [6] is Death-associated protein kinase 2 (Homo sapiens) (UniProt Q9UIK4). The experiment in a line: Residual activity at DAPK2 at 10 uM relative to control.
The subject of data set [7] is Mus musculus. The experiment in a line: Antiinflammatory activity in po dosed BALB/c mouse assessed as inhibition of LPS-induced TNFalpha release administered for 5 hrs before LPS challenge measured after 6.5 hrs post dose by ELISA. The format is functional, organism-based. A digest of the protocol:
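BALB/c female mice, 6–8 weeks old, n = 7–8 per treatment. Compounds given by oral gavage at 30 and 100 mg/kg in PEG400/HCl/Tween80/water; controls received vehicle alone. Five hours later, E. coli O111:B4 LPS 50 µg/kg ip. Serum collected 90 min after LPS, TNF-α measured by ELISA. Drug exposure sampled 6.5 h post-dose. Mean ± standard error.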

Data set [8] concerns Blood. The experiment in a line: Antiinflammatory activity in human whole blood assessed as inhibition of LPS-induced TNFalpha release treated for 5 mins before LPS challenge measured after 6 hrs by ELISA. The class given is functional, tissue-based.
For data set [9], the target named is Serine/threonine-protein kinase 16 (Homo sapiens) (UniProt O75716). Briefly: Residual activity at STK16 at 10 uM relative to control.
The subject of data set [10] is Mus musculus. The experiment in a line: Metabolic stability in mouse assessed as metabolite (S)-N-(1-(3-(5-amino-8-methyl-8H-imidazo[4,5-d]thiazolo[5,4-b]pyridin-2-yl)phenyl)ethyl)acetamide total AUC at 2 mg/kg, iv and 10 mg/kg, po. The class given is ADME, organism-based. As to conditions: in vivo.
Data set [11] can be described thus: Clearance in rat at 2 mg/kg, iv and 10 mg/kg, po. As to conditions: in vivo. The class given is ADME, organism-based.
Data set [12] concerns the target T2, Inhibitor of nuclear factor kappa-B kinase subunit alpha (Homo sapiens, UniProt O15111).
T2 sequence (O15111 whole entry): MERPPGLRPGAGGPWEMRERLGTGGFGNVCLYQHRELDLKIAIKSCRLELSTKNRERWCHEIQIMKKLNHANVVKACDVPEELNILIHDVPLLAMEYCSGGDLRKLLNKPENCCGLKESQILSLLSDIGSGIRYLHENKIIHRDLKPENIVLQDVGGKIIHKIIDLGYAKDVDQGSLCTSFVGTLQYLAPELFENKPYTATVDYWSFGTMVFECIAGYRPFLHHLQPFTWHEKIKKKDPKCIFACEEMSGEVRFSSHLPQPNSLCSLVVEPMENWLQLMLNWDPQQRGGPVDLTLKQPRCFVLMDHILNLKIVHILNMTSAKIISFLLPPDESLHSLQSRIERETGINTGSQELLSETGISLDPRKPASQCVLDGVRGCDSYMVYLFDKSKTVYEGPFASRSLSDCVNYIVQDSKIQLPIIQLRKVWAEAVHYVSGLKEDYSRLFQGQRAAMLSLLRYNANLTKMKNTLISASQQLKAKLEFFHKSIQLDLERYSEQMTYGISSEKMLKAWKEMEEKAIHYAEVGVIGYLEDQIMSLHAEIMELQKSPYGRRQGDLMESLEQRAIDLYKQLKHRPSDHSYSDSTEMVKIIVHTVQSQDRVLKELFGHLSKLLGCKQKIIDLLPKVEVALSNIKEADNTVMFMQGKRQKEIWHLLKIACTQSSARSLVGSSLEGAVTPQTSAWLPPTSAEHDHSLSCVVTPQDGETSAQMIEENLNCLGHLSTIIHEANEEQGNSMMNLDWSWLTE
The experiment in a line: Inhibition of IKK1.

The nature of data set [13]: Half life in rat at 2 mg/kg, iv and 10 mg/kg, po. The class given is ADME, organism-based. As to conditions: in vivo.

Death-associated protein kinase 2 (Homo sapiens), sequence (Q9UIK4 whole entry, looked up): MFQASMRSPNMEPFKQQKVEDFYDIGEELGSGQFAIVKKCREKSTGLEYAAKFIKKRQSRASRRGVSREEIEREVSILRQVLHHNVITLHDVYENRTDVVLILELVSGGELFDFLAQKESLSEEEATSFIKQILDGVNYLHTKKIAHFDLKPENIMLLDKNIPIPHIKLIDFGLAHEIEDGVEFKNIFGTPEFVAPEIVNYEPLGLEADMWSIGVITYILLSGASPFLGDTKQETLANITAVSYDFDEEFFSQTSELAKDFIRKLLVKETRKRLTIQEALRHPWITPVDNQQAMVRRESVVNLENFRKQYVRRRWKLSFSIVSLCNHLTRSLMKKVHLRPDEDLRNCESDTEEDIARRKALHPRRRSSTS
Serine/threonine-protein kinase 16 (Homo sapiens), sequence (O75716 whole entry): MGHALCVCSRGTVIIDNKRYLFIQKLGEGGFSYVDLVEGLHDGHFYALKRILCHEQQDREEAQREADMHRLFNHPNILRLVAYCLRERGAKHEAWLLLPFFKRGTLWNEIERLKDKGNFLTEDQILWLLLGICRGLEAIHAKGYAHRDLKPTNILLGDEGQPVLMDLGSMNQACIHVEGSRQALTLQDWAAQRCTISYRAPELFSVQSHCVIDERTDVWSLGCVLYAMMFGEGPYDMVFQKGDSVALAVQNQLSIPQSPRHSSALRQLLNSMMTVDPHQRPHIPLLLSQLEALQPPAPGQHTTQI

For orientation: IC50 means the concentration needed to halve the response being measured. Consider `COc1nc2sc(-c3cccc([C@H](C)NC(C)=O)c3)nc2c2c1ncn2C`, for which the results for the IC50 in [1] and in [2] were above 0.5 µM and above 10 µM, respectively.
For orientation: residual activity means what remains of the control signal, in per cent. Read a high residual activity as much activity left. For the compound `CC(=O)N[C@@H](C)c1cccc(-c2nc3c(nc(N)c4ncn(C)c43)s2)c1`, the 50% inhibitory concentration (IC50) is 0.013 µM in [1], 1 µM in [5], 0.29 µM in data set [2] and 2 µM in data set [8]. In addition, the figures for the AUC in [3], in [4] and in [10] were 400 nM, 2400 nM and 3.37 µM, respectively. In addition, the residual activity in data set [6] and in data set [9] was below 10% each time. Also, in data set [7], the inhibition result was “Dose-dependent effect”.
`CC(=O)N[C@@H](C)c1cccc(-c2nc3c(nc(NC(=O)N(C)C)c4ncn(C)c43)s2)c1` returned a half-inhibitory concentration (IC50) in [1] of 0.13 µM.
Turning to `CC(=O)N[C@@H](C)c1cccc(-c2nc3c(nc(NCCN)c4ncn(C)c43)s2)c1`, the IC50 turned out to be 0.049 µM in data set [1] and 4.89 µM in data set [2].
Regarding `CCNc1nc2sc(-c3cccc([C@H](C)NC(=O)C4CCN(C)CC4)c3)nc2c2c1ncn2C`, the clearance in data set [11] came to 7.8 L/h/kg. The figures for the half-maximal inhibitory concentration (IC50) in data set [1] and in data set [2] were 0.01 µM and 0.56 µM, respectively.
On to `CCNc1nc2sc(-c3cccc([C@H](C)NC(=O)CNC(C)=O)c3)nc2c2c1ncn2C`, for which the IC50 in data set [1] came out at 0.027 µM; in data set [2], 0.48 µM.
The matching figures for `CCNc1nc2sc(-c3cccc(C(C)(C)NC(C)=O)c3)nc2c2c1ncn2C`: 0.036 µM and 0.4 µM.
In the same order, the values of `CC(=O)N[C@@H](C)c1cccc(-c2nc3c(nc(NCC(F)(F)F)c4ncn(C)c43)s2)c1` are 0.057 µM and 1.36 µM.
In the case of `Cc1ccc2nc(NCCN)c3ncc(C)n3c2c1` [BMS-345541], in [2], the half-inhibitory concentration (IC50) is 1 µM.
On to `CNc1nc2sc(-c3cccc([C@H](C)NC(C)=O)c3)nc2c2c1ncn2C`, for which the IC50 came out at 0.006 µM in data set [1], 0.08 µM in data set [2] and 0.23 µM in data set [12].
Usually half-life stands for the time in which the quantity being followed falls by half. A high value points to slow loss. `CCNc1nc2sc(-c3cccc([C@H](C)NC(=O)c4cccc(S(C)(=O)=O)c4)c3)nc2c2c1ncn2C` had a clearance in data set [11] of 0.306 L/h/kg. Further, the half-maximal inhibitory concentration (IC50) in data set [1] came to 0.041 µM; in data set [2], 0.22 µM. In addition, the half-life in data set [13] is 1.5 h.
With `CC(=O)NCc1cc(-c2cc3nc(NC4CC4)c4ncn(C)c4n3n2)ccc1F`, in data set [2], the IC50 came out at 0.73 µM.
Take `CNc1nc2sc(-c3ccc(CNC(C)=O)cc3)nc2c2c1ncn2C`: the results for the IC50 in data set [1] and in data set [2] were 0.06 µM and 0.53 µM, respectively.
Regarding `CCNc1nc2sc(-c3cccc([C@H](C)NC(=O)COCC)c3)nc2c2c1ncn2C`, the IC50 was 0.016 µM in data set [1] and 0.6 µM in [2].
As for `CCNc1nc2sc(-c3cccc([C@H](C)NC(=O)c4cc(C)on4)c3)nc2c2c1ncn2C`, the clearance in data set [11] is 0.168 L/h/kg. Besides, the figures for the IC50 in [1] and in data set [2] were 0.078 µM and 0.94 µM, respectively. In data set [13], this compound showed a half-life of 2.8 h.
As for `CCNc1nc2sc(-c3cccc([C@H](C)NC(=O)C4CCNCC4)c3)nc2c2c1ncn2C`, the clearance in [11] came to 0.18 L/h/kg. For the same compound, the IC50 stood at 0.02 µM in data set [1] and 0.29 µM in data set [2]. This compound also gave a half-life in data set [13] of 2.9 h.
As for `CNc1nc2sc(-c3cccc([C@@H](C)NC(C)=O)c3)nc2c2c1ncn2C`, the IC50 was found to be 0.028 µM in data set [1] and 0.56 µM in data set [2].
In the same order, the values of `CCNc1nc2sc(-c3cccc([C@@H](C)NC(C)=O)c3)nc2c2c1ncn2C` are 0.055 µM and 0.7 µM.
`CCNCC(=O)N[C@@H](C)c1cccc(-c2nc3c(nc(NCC)c4ncn(C)c43)s2)c1`: the results for the IC50 in data set [1] and in [2] were 0.039 µM and 0.44 µM, respectively.
In turn, `CCNc1nc2sc(-c3cccc([C@H](C)NC(=O)C4(C)CC4)c3)nc2c2c1ncn2C` had a clearance in data set [11] of 0.45 L/h/kg. Further, the IC50 in [1] came out at 0.034 µM; in data set [2], 0.44 µM. In addition, in [13], the half-life is 2 h.
For the compound `CC(=O)N[C@@H](C)c1cccc(-c2nc3c(nc(N(C)C)c4ncn(C)c43)s2)c1`, the values for the IC50 in data set [1] and in data set [2] were 0.1 µM and 0.99 µM, respectively.
Regarding `CNc1nc2sc(-c3cccc(C(C)NC(C)=O)c3)nc2c2c1ncn2C` (stereo not given), the IC50 in data set [1] turned out to be 0.009 µM; in data set [2] it was 0.17 µM; in data set [12], 0.43 µM.
